# From ChEMBL document CHEMBL4715736, “Identification of anticancer agents based on the thieno[2,3-b]pyridine and 1H-pyrazole molecular scaffolds” (2016)
# Tests used:
# Assay type in all cases: functional
# HT-29 = test: Growth inhibition of human HT-29 cells incubated for 48 hrs by sulforhodamine B assay
# Summary of the method: (§1)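 NCI60 panel at the NCI Developmental Therapeutics Program. Only compounds active in the 10 µM screen went to dose-response testing. GI50, the concentration giving 50% of maximal inhibition of proliferation, and TGI, the concentration giving total growth inhibition, were derived from the dose-response curves.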
# RPMI-8226 [1] = test: Growth inhibition of human RPMI-8226 cells assessed as cell growth at 1 uM incubated for 48 hrs by sulforhodamine B assay relative to control; conditions: read-out: Activity
# BT-549 = test: Growth inhibition of human BT-549 cells assessed as cell growth at 0.1 uM incubated for 48 hrs by sulforhodamine B assay relative to control; conditions: read-out: Activity
# MOLT-4 [2] = test: Growth inhibition of human MOLT-4 cells incubated for 48 hrs by sulforhodamine B assay; summary of the method: as §1
# SW-620 = test: Growth inhibition of human SW-620 cells assessed as cell growth at 0.1 uM incubated for 48 hrs by sulforhodamine B assay relative to control; conditions: read-out: Activity
# NCI-H460 = test: Growth inhibition of human NCI-H460 cells assessed as cell growth at 100 uM incubated for 48 hrs by sulforhodamine B assay relative to control; conditions: read-out: Activity
# 786-0 [3] = test: Growth inhibition of human 786-0 cells assessed as cell growth at 0.01 uM incubated for 48 hrs by sulforhodamine B assay relative to control; conditions: read-out: Activity
# Summary of the method: (§2)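 NCI Developmental Therapeutics Program NCI60 panel. Compounds that were active in the 10 µM one-dose screen went on to dose–response testing. Growth at each concentration is expressed relative to untreated control (100%). GI50 (concentration giving 50% of maximal inhibition of proliferation) and TGI (concentration giving total growth inhibition) were derived from the curves.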
# CAKI-1 = test: Growth inhibition of human CAKI-1 cells assessed as cell growth at 100 uM incubated for 48 hrs by sulforhodamine B assay relative to control; conditions: read-out: Activity; summary of the method: as §2
# OVCAR-8 [4] = test: Growth inhibition of human OVCAR-8 cells assessed as cell growth at 1 uM incubated for 48 hrs by sulforhodamine B assay relative to control; conditions: read-out: Activity
# HOP-62 = test: Growth inhibition of human HOP-62 cells assessed as cell growth at 100 uM incubated for 48 hrs by sulforhodamine B assay relative to control; conditions: read-out: Activity
# SR = test: Growth inhibition of human SR cells assessed as cell growth at 0.01 uM incubated for 48 hrs by sulforhodamine B assay relative to control; conditions: read-out: Activity
# A498 [5] = test: Growth inhibition of human A498 cells assessed as cell growth at 100 uM incubated for 48 hrs by sulforhodamine B assay relative to control; conditions: read-out: Activity; summary of the method: as §2
# IGROV-1 = test: Growth inhibition of human IGROV-1 cells assessed as cell growth at 0.1 uM incubated for 48 hrs by sulforhodamine B assay relative to control; conditions: read-out: Activity
# LOX IMVI = test: Growth inhibition of human LOX IMVI cells assessed as cell growth at 1 uM incubated for 48 hrs by sulforhodamine B assay relative to control; conditions: read-out: Activity
# OVCAR-8 [6] = test: Growth inhibition of human OVCAR-8 cells assessed as cell growth at 0.01 uM incubated for 48 hrs by sulforhodamine B assay relative to control; conditions: read-out: Activity
# 786-0 [7] = test: Growth inhibition of human 786-0 cells incubated for 48 hrs by sulforhodamine B assay; summary of the method: as §2
# A498 [8] = test: Growth inhibition of human A498 cells assessed as cell growth at 0.1 uM incubated for 48 hrs by sulforhodamine B assay relative to control; conditions: read-out: Activity; summary of the method: as §2
# MDA-MB-468 = test: Growth inhibition of human MDA-MB-468 cells assessed as cell growth at 0.1 uM incubated for 48 hrs by sulforhodamine B assay relative to control; conditions: read-out: Activity
# NCI/ADR-RES = test: Growth inhibition of human NCI/ADR-RES cells assessed as cell growth at 0.01 uM incubated for 48 hrs by sulforhodamine B assay relative to control; conditions: read-out: Activity
# NCI-H226 [9] = test: Growth inhibition of human NCI-H226 cells assessed as cell growth at 0.01 uM incubated for 48 hrs by sulforhodamine B assay relative to control; conditions: read-out: Activity
# RXF 393 = test: Growth inhibition of human RXF 393 cells assessed as cell growth at 0.1 uM incubated for 48 hrs by sulforhodamine B assay relative to control; conditions: read-out: Activity
# MCF7 = test: Growth inhibition of human MCF7 cells assessed as cell growth at 0.1 uM incubated for 48 hrs by sulforhodamine B assay relative to control; conditions: read-out: Activity
# PC-3 = test: Growth inhibition of human PC-3 cells assessed as cell growth at 0.01 uM incubated for 48 hrs by sulforhodamine B assay relative to control; conditions: read-out: Activity
# NCI-H322M = test: Growth inhibition of human NCI-H322M cells assessed as cell growth at 0.01 uM incubated for 48 hrs by sulforhodamine B assay relative to control; conditions: read-out: Activity
# COLO 205 = test: Growth inhibition of human COLO 205 cells assessed as cell growth at 0.01 uM incubated for 48 hrs by sulforhodamine B assay relative to control; conditions: read-out: Activity; summary of the method: as §2
# SNB-19 = test: Growth inhibition of human SNB-19 cells incubated for 48 hrs by sulforhodamine B assay
# Summary of the method: (§3)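 NCI DTP 60-line human tumour panel. Dose-response curves were run only for ligands active in the initial 10 µM screen. GI50 (concentration giving 50% of maximal inhibition of proliferation) and TGI (concentration giving total growth inhibition) were derived from these curves.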
# OVCAR-4 = test: Growth inhibition of human OVCAR-4 cells assessed as cell growth at 0.01 uM incubated for 48 hrs by sulforhodamine B assay relative to control; conditions: read-out: Activity
# SF-268 = test: Growth inhibition of human SF-268 cells assessed as cell growth at 100 uM incubated for 48 hrs by sulforhodamine B assay relative to control; conditions: read-out: Activity
# UACC-257 = test: Growth inhibition of human UACC-257 cells incubated for 48 hrs by sulforhodamine B assay; summary of the method: as §3
# RPMI-8226 [10] = test: Growth inhibition of human RPMI-8226 cells assessed as cell growth at 0.1 uM incubated for 48 hrs by sulforhodamine B assay relative to control; conditions: read-out: Activity
# K562 = test: Growth inhibition of human K562 cells assessed as cell growth at 100 uM incubated for 48 hrs by sulforhodamine B assay relative to control; conditions: read-out: Activity
# NCI-H226 [11] = test: Growth inhibition of human NCI-H226 cells assessed as cell growth at 0.1 uM incubated for 48 hrs by sulforhodamine B assay relative to control; conditions: read-out: Activity
# RPMI-8226 [12] = test: Growth inhibition of human RPMI-8226 cells incubated for 48 hrs by sulforhodamine B assay; summary of the method: as §3
# MOLT-4 [13] = test: Growth inhibition of human MOLT-4 cells assessed as cell growth at 100 uM incubated for 48 hrs by sulforhodamine B assay relative to control; conditions: read-out: Activity
# [14] = read-out: LC50 (the source's name)
compound,measurement,setting,value
Cc1cc(C)c(NC(=O)c2sc3nc4c(cc3c2N)CN(Cc2ccccc2)CC4)c(C)c1,GI50,HT-29,2.88 µM
same,LC50,HT-29,> 100 µM
same,TGI,HT-29,13.2 µM
same,growth at 1 µM,RPMI-8226 [1],87%
same,growth at 0.1 µM,BT-549,91%
same,GI50,MOLT-4 [2],4.15 µM
same,TGI,MOLT-4 [2],> 100 µM
same,CC50,MOLT-4 [2]; [14],> 100 µM
same,growth at 0.1 µM,SW-620,98%
same,growth at 100 µM,NCI-H460,-25%
same,growth at 0.01 µM,786-0 [3],91%
same,growth at 100 µM,CAKI-1,4%
same,growth at 1 µM,OVCAR-8 [4],91%
same,growth at 100 µM,HOP-62,7%
same,growth at 0.01 µM,SR,100%
same,growth at 100 µM,A498 [5],-2%
same,growth at 0.1 µM,IGROV-1,94%
same,growth at 1 µM,LOX IMVI,99%
same,growth at 0.01 µM,OVCAR-8 [6],101%
same,GI50,786-0 [7],3.48 µM
same,TGI,786-0 [7],> 100 µM
same,CC50,786-0 [7]; [14],> 100 µM
same,growth at 0.1 µM,A498 [8],91%
same,growth at 0.1 µM,MDA-MB-468,78%
same,growth at 0.01 µM,NCI/ADR-RES,104%
same,growth at 0.01 µM,NCI-H226 [9],92%
same,growth at 0.1 µM,RXF 393,89%
same,growth at 0.1 µM,MCF7,91%
same,growth at 0.01 µM,PC-3,94%
same,growth at 0.01 µM,NCI-H322M,96%
same,growth at 0.01 µM,COLO 205,94%
same,GI50,SNB-19,7.21 µM
same,LC50,SNB-19,> 100 µM
same,TGI,SNB-19,> 100 µM
same,growth at 0.01 µM,OVCAR-4,93%
same,growth at 100 µM,SF-268,-10%
same,GI50,UACC-257,6.71 µM
same,LC50 (concentration killing 50% of cells),UACC-257,> 100 µM
same,TGI,UACC-257,> 100 µM
same,growth at 0.1 µM,RPMI-8226 [10],100%
same,growth at 100 µM,K562,13%
same,growth at 0.1 µM,NCI-H226 [11],93%
same,GI50,RPMI-8226 [12],3.18 µM
same,LC50,RPMI-8226 [12],> 100 µM
same,TGI,RPMI-8226 [12],35.1 µM
same,growth at 100 µM,MOLT-4 [13],10%
